Structures are written as SMILES. The source made the active and inactive calls. The calls are words filed in the database; no cut-off is given here. Where only a bound is given, the exact number is not on record here.

Experimental findings from ChEMBL document CHEMBL4354867, “Validation and Characterization of Five Distinct Novel Inhibitors of Human Cytomegalovirus” (J Med Chem, 2020) are described below.

Data set [1] relates to Human betaherpesvirus 5. Put plainly: Antiviral activity against HCMV Towne infected in human HFF cells assessed as reduction in plaque formation treated with compound following viral infection and incubated for 8 to 10 days by crystal violet staining based assay. The data set is classed as functional, organism-based. Conditions: Human betaherpesvirus 5, strain Towne.
The test system of data set [2] is Human betaherpesvirus 5. Description: Antiviral activity against GCV-resistant HCMV Towne infected in human HFF cells assessed as reduction in plaque formation treated with compound following viral infection and incubated for 8 to 10 days by crystal violet staining based assay. The conditions noted are these: Human betaherpesvirus 5, strain Towne. The data set is classed as functional, organism-based.

The test system of a further data set is HFF. Put plainly: Cytotoxicity against human HFF cells assessed as reduction in cell viability incubated for 72 hrs or 10 days by MTT assay. The data set is classed as cell-based. The method in brief:
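MTT assay on uninfected cells exposed to compound for 72 h or 8–10 days, matching the antiviral assay durations. MTT (5 mg/mL stock in PBS) added, then 2–3 h at 37 °C. Formazan absorbance read at 560 nm.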
Background: Tetrazolium assays rely on reduction of a dye to a coloured formazan, in cell work by metabolically active cells.

The next data set has as its system Human alphaherpesvirus 1. Description: Antiviral activity against HSV 1 infected in African green monkey Vero cells assessed as reduction in plaque formation incubated for 36 hrs by crystal violet staining based assay. The data set is classed as functional, organism-based. Conditions: vero. The method in brief: (§1)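 Plaque reduction in Vero cells: virus adsorbed 60 min, then compound added in a carboxymethylcellulose overlay. Plaques counted after 36 h by crystal violet staining.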

For another data set, the system named is Human alphaherpesvirus 2. Put plainly: Antiviral activity against HSV 2 infected in African green monkey Vero cells assessed as reduction in plaque formation incubated for 36 hrs by crystal violet staining based assay. The data set is classed as functional, organism-based. Conditions: vero. The method in brief:
as §1

A further data set deals with Human gammaherpesvirus 4. Put plainly: Antiviral activity against EBV infected in human AKATA cells assessed as reduction in IgG-induced lytic virus replication measured at 48 hrs post-lytic induction by qRT-PCR analysis. The data set is classed as functional, organism-based. Conditions: human gammaherpesvirus 4, 48 h; read-out: EC50.
In data set [3] the test system is Human betaherpesvirus 5. Put plainly: Antiviral activity against pp28-luciferase expressing HCMV Towne infected in human HFF cells assessed as reduction in viral entry by measuring viral replication at 1 to 10 uM treated with compound for 24 hrs followed by viral infection at MOI of 0.01 to 1 PFU/cell measured at 72 hrs post infection by luciferase reporter gene assay. Type of data set: functional, organism-based. The conditions noted are these: strain Towne. The method in brief: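 HFFs pretreated 24 h with compound, then infected with pp28-luciferase recombinant Towne HCMV (luciferase under the UL99 late promoter) at MOI 1, 0.1 or 0.01. Luciferase measured in cell lysates after 3 days. Triplicate values, mean ± SD.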
Background: In a reporter assay the amount or activity of a reporter protein is the signal.

Data set [4] concerns Human betaherpesvirus 5. Description: Inhibition of viral protein expression in HCMV Towne infected in human HFF cells assessed as reduction in IE2 expression at 3 uM treated with compound for 24 hrs followed by viral infection at MOI of 1 PFU/cell measured at 72 hrs post infection by Western blot analysis. Conditions: strain Towne. Type of data set: functional, organism-based. The method in brief:
(§2)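 HFFs pretreated with compound, then infected with HCMV Towne at MOI 1, 0.1 or 0.01. Viral proteins in cell lysates detected at 72 hpi by SDS-PAGE (8–10%), PVDF transfer and chemiluminescent immunoblot. Images from a representative experiment.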
A general note: In western blotting, separated proteins are transferred to a membrane and probed.

For data set [5], the system named is Human betaherpesvirus 5. Description: Inhibition of viral protein expression in HCMV Towne infected in human HFF cells assessed as reduction in UL84 expression at 3 uM treated with compound for 24 hrs followed by viral infection at MOI of 1 PFU/cell measured at 72 hrs post infection by Western blot analysis. The data set is classed as functional, organism-based. Conditions: strain Towne. The method in brief: as §2

Data set [6] concerns Human betaherpesvirus 5. Description: Inhibition of viral protein expression in HCMV Towne infected in human HFF cells assessed as reduction in UL44 expression at 3 uM treated with compound for 24 hrs followed by viral infection at MOI of 1 PFU/cell measured at 72 hrs post infection by Western blot analysis. Type of data set: functional, organism-based. Conditions: strain Towne. Summed up:
as §2

The subject of data set [7] is Human betaherpesvirus 5. Put plainly: Inhibition of viral protein expression in HCMV Towne infected in human HFF cells assessed as reduction in IE2 expression at 3 uM treated with compound following viral infection at MOI of 1 PFU/cell measured at 72 hrs post infection by Western blot analysis. Type of data set: functional, organism-based. Conditions: strain Towne. The method in brief:
(§3)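 HFFs infected with HCMV Towne (MOI 1), then treated with compound. Lysates taken at 72 hpi, equal protein loaded on 8–10% Tris-glycine SDS-PAGE and transferred to PVDF. Primary antibodies overnight at 4 °C, HRP secondary, chemiluminescent detection; β-actin as loading control.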

For data set [8], the system named is Human betaherpesvirus 5. Description: Inhibition of viral protein expression in HCMV Towne infected in human HFF cells assessed as reduction in IE1 expression at 3 uM treated with compound following viral infection at MOI of 1 PFU/cell measured at 72 hrs post infection by Western blot analysis. Conditions: strain Towne. Type of data set: functional, organism-based. The method in brief:
as §3

Data set [9] concerns Human betaherpesvirus 5. Description: Inhibition of viral protein expression in HCMV Towne infected in human HFF cells assessed as reduction in UL44 expression at 3 uM treated with compound following viral infection at MOI of 1 PFU/cell measured at 72 hrs post infection by Western blot analysis. Type of data set: functional, organism-based. Conditions: strain Towne. Summed up: as §3

Data set [10] relates to Human betaherpesvirus 5. Put plainly: Inhibition of viral protein expression in HCMV Towne infected in human HFF cells assessed as reduction in IE2 expression at 3 uM treated with compound for 24 hrs followed by viral infection at MOI of 0.01 PFU/cell measured at 72 hrs post infection by Western blot analysis. The data set is classed as functional, organism-based. The conditions noted are these: strain Towne. Summed up:
as §2

Data set [11] relates to Human betaherpesvirus 5. Description: Inhibition of viral protein expression in HCMV Towne infected in human HFF cells assessed as reduction in IE1 expression at 3 uM treated with compound for 24 hrs followed by viral infection at MOI of 0.01 PFU/cell measured at 72 hrs post infection by Western blot analysis. Conditions: strain Towne. The data set is classed as functional, organism-based. The method in brief:
as §2

Data set [12] deals with Human betaherpesvirus 5. Description: Inhibition of viral protein expression in HCMV Towne infected in human HFF cells assessed as reduction in UL84 expression at 3 uM treated with compound for 24 hrs followed by viral infection at MOI of 0.01 PFU/cell measured at 72 hrs post infection by Western blot analysis. The data set is classed as functional, organism-based. Conditions: strain Towne. Summed up:
as §2

Data set [13] has as its system Human betaherpesvirus 5. Put plainly: Inhibition of viral protein expression in HCMV Towne infected in human HFF cells assessed as reduction in UL44 expression at 3 uM treated with compound for 24 hrs followed by viral infection at MOI of 0.01 PFU/cell measured at 72 hrs post infection by Western blot analysis. The conditions noted are these: strain Towne. The data set is classed as functional, organism-based. The method in brief: as §2

For data set [14], the system named is Human betaherpesvirus 5. Put plainly: Antiviral activity against HCMV Towne infected in human HFF cells assessed as reduction in viral entry into host cell by measuring nuclear localization of pp65 at 3 uM treated with compound for 24 hrs followed by viral infection at MOI of 0.1 PFU/cell measured at 2 hrs post infection by immunofluorescence microscopy. Type of data set: functional, organism-based. Conditions: strain Towne. The method in brief: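 HFFs on chamber slides pretreated 24 h with compound diluted in serum-free medium, then infected with HCMV Towne for 2 h. Heparin 30 μM as positive entry-block control. Cells methanol-fixed, then stained with anti-pp65 (1:50) and rhodamine anti-mouse IgG, with DAPI. Nuclear pp65 viewed by fluorescence microscopy at 40x; repeated three times.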

The test system of data set [15] is Human betaherpesvirus 5. Put plainly: Antiviral activity againstpp28-luciferase expressing HCMV Towne infected in human HFF cells assessed as reduction in viral replication treated with compound following viral infection at MOI of 1 PFU/cells measured after 3 days in presence of GCV by luciferase reporter gene assay. The conditions noted are these: Human betaherpesvirus 5, strain Towne, 72 h. Type of data set: functional, organism-based. The method in brief:
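HFFs in 96-well plates were infected with pp28-luciferase Towne HCMV, in which luciferase is driven by the UL99 late promoter, at MOI 1. A dose-response of each drug alone gave its EC₅₀. Combinations started at twice each EC₅₀ in DMEM with 4% FBS, followed by two-fold serial dilutions, and were added after infection. Luciferase was read in cell lysates at 72 hpi. The Bliss ratio is observed over expected inhibition.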

For data set [16], the system named is Human betaherpesvirus 5. Put plainly: Antiviral activity against HCMV TB40 infected in human HFF cells assessed as reduction in plaque formation at 1 to 10 uM treated with compound following viral infection at MOI of 100 PFU/ml and measured after 10 days by crystal violet staining based assay. The data set is classed as functional, organism-based.

A word on the EC50: it is the concentration at which the effect is half-maximal. What is called CC50 is the concentration at which the toxic effect on the cells reaches its halfway point. On to `COc1ccc(Cl)cc1C(=O)Nc1ccc(NC(=O)c2ccco2)cc1`, for which the EC50 with Human betaherpesvirus 5 [1] was 0.55 µM; in the data set with Human betaherpesvirus 5 [2], 0.25 µM; with Human alphaherpesvirus 1, “Not Active”; with Human alphaherpesvirus 2, “Not Active”; in the data set with Human gammaherpesvirus 4, above 10 µM; in the data set on Human betaherpesvirus 5 [15] it was 0.72 µM. The CC50 with HFF was above 500 µM. In addition, the result with Human betaherpesvirus 5 [3], in the data set on Human betaherpesvirus 5 [14] and in the data set with Human betaherpesvirus 5 [16] was Active. Moreover, the inhibition entry in the data set on Human betaherpesvirus 5 [4], in the data set with Human betaherpesvirus 5 [5], with Human betaherpesvirus 5 [6], in the data set on Human betaherpesvirus 5 [7], with Human betaherpesvirus 5 [8] and in the data set on Human betaherpesvirus 5 [9] was “inactive” each time. The inhibition entry with Human betaherpesvirus 5 [10], in the data set on Human betaherpesvirus 5 [11], in the data set on Human betaherpesvirus 5 [12] and with Human betaherpesvirus 5 [13] was “Active” in each case.
